Assay results as given in ChEMBL document CHEMBL5055640, “Discovery of Novel Acetamide-Based Heme Oxygenase-1 Inhibitors with Potent In Vitro Antiproliferative Activity” (J Med Chem, 2021).
Activity calls are given as the source filed them. The rule behind the calls is not given here.

Columns and labels:
[1] = tested on: A 172; experiment: Antiproliferative activity against human A172 cells assessed as reduction in cell viability at 50 uM incubated for 48 hrs by MTT assay; format: functional, cell-based
In short: (§1)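 Cells grown in DMEM with 10% heat-inactivated FBS and penicillin/streptomycin at 37 °C, 5% CO2, seeded at 7 × 10^3 cells/well. After 24 h, treated 48 h at 1, 10 or 50 μM. MTT 0.5 mg/mL added for 4 h at 37 °C, formazan dissolved in DMSO, A570 read. Eight replicate wells per group, at least three independent experiments, % of control, mean ± SEM.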

[2] = tested on: A 172; experiment: Antiproliferative activity against human A172 cells assessed as reduction in cell viability at 10 uM incubated for 48 hrs by MTT assay; format: functional, cell-based; in short: as §1
[3] = tested on: A 172; experiment: Antiproliferative activity against human A172 cells assessed as reduction in cell viability at 1 uM incubated for 48 hrs by MTT assay; format: functional, cell-based; in short: as §1
[4] = tested on: A549; experiment: Antiproliferative activity against human A549 cells assessed as reduction in cell viability at 10 uM incubated for 48 hrs by MTT assay; format: functional, cell-based; in short: as §1
[5] = tested on: A549; experiment: Antiproliferative activity against human A549 cells assessed as reduction in cell viability at 1 uM incubated for 48 hrs by MTT assay; format: functional, cell-based; in short: as §1
[6] = tested on: U-87 MG; experiment: Antiproliferative activity against human U-87MG cells assessed as reduction in cell viability at 50 uM incubated for 48 hrs by MTT assay relative to control; format: functional, U-87MG ATCC; conditions: for inhibition: U-87MG ATCC; in short: as §1
[7] = tested on: U-87 MG; experiment: Antiproliferative activity against human U-87MG cells assessed as reduction in cell viability at 10 uM incubated for 48 hrs by MTT assay relative to control; format: functional, U-87MG ATCC; in short: as §1
[8] = tested on: U-87 MG; experiment: Antiproliferative activity against human U-87MG cells assessed as reduction in cell viability at 1 uM incubated for 48 hrs by MTT assay relative to control; format: functional, U-87MG ATCC; in short: as §1
[9] = tested on: U-87 MG; experiment: Antiinvasive activity against human U-87 MG cells assessed as reduction in cell motility measured after 48 hrs by wound healing assay; format: functional, cell-based; conditions: U-87MG ATCC
In short: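 Confluent U87MG monolayers (5 × 10^4 cells/well) scratched with a pipette tip, then cultured in 1% serum medium with or without 10 μM compound. Cells advancing into the wound counted at 24 and 48 h in three random high-power fields per well, duplicate wells, and expressed as % of control. Mean ± SEM.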

[10] = tested on: U-87MG ATCC; experiment: Reduction in HO-1 expression in human U-87MG cells at 10 uM incubated for 48 hrs by Western blot analysis; format: functional, cell-based
In short: (§2)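 Cells treated 48 h at 10 μM. Lysed in Tris/EDTA/EGTA/sucrose buffer with protease and phosphatase inhibitors, sonicated, spun. 30 μg protein resolved on 4–15% Bis-Tris gel, transferred to PVDF, probed for HO-1. Band density normalized to actin and given as fold change; three independent experiments, mean ± SEM.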

[11] = target: T1, Heme oxygenase 1 (Homo sapiens) (UniProt P09601); experiment: Inhibition of human HO-1 activity in human U-87MG cells assessed as reduction in immunoreactivity in cytoplasm at 10 uM incubated for 48 hrs […]; format: cell-based
T1 sequence (whole entry): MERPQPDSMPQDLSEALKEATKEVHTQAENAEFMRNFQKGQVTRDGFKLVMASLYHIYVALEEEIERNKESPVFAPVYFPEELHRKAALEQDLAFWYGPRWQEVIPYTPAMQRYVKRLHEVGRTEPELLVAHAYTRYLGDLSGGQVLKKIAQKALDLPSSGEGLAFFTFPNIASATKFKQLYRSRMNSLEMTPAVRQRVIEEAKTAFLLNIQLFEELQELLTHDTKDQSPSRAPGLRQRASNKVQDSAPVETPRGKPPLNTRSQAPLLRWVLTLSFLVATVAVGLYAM
In short: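 U87MG cells on coverslips treated 48 h at 10 μM or left untreated. Fixed in 4% paraformaldehyde, permeabilized with 0.2% Triton X-100, blocked with 0.1% BSA, probed with rabbit anti-HO-1 then Alexa Fluor 488 anti-rabbit. Nuclei counterstained with DAPI; random fields imaged by fluorescence microscopy.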

[12] = tested on: U-87MG ATCC; experiment: Reduction in VEGF intracellular expression in human U-87 MG cells by Western blot analysis; format: functional, cell-based
In short: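 U87MG cells treated 48 h with vehicle or 10 μM compound. Lysates (30 μg protein) resolved on 4–15% Bis-Tris gel and immunoblotted with goat polyclonal anti-VEGF; β-tubulin and β-actin antibodies also used.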

[13] = tested on: U-87MG ATCC; experiment: Reduction in VEGF release in human U-87 MG cells by ELISA; format: functional, cell-based
In short: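 Confluent U87MG cells in 1% FBS medium treated 48 h with 10 μM compound or vehicle. VEGF-A in the conditioned medium measured by sandwich ELISA: capture antibody, biotinylated anti-human VEGF, HRP-streptavidin, TMB substrate, absorbance at 450 nm.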

[14] = tested on: H5V; experiment: Antiangiogenesis activity in mouse H5V cells assessed as decrease in tube like structure formation using culture medium derived from human U-87 MG cells treated at 10 uM for 48 hrs; format: functional, cell-based
In short: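 Conditioned medium: subconfluent U87MG cells held 48 h at 37 °C in 1% FBS medium with 10 μM compound or vehicle, then spun and frozen. Overnight-starved H5V endothelial cells seeded on reduced-growth-factor basement membrane matrix and cultured 48 h at 37 °C in the conditioned medium. Tubes counted in three random fields and expressed as % of control.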

[15] = target: T1, Heme oxygenase 1 (Homo sapiens); experiment: Inhibition of human HO-1 activity in human U-87MG cells assessed as bilirubin formation at 10 uM
[16] = target: T2, Heme oxygenase 1 (Rattus norvegicus, UniProt P06762); experiment: Inhibition of Sprague-Dawley rat spleen microsome HO-1 assessed as bilirubin formation incubated for 60 mins by double-beam spectrophotometry; format: microsomes
T2 sequence (P06762 whole entry): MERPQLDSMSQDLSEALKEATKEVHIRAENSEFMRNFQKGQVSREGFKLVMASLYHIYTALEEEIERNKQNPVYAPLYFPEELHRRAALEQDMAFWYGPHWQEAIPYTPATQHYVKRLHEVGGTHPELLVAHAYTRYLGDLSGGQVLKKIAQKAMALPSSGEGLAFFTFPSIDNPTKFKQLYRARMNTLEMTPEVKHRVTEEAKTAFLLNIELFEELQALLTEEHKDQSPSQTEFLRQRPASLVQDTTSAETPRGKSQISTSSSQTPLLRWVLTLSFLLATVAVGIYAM

[17] = target: T3, Heme oxygenase 2 (Rattus norvegicus, UniProt P23711); experiment: Inhibition of Sprague-Dawley rat brain microsome HO-2 assessed as bilirubin formation incubated for 60 mins by double-beam spectrophotometry; format: microsomes
T3 sequence (P23711 whole entry): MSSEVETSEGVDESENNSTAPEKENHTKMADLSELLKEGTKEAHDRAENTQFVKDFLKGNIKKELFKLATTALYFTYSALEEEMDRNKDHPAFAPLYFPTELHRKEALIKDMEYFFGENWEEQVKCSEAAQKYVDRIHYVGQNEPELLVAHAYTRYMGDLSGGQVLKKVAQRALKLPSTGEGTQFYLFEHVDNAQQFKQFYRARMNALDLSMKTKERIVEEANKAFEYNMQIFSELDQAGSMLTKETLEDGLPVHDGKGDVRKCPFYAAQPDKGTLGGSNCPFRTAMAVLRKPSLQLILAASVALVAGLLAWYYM

[18] = species on record: Rattus norvegicus; experiment: Selectivity index, ratio of IC50 for inhibition of Sprague-Dawley rat brain microsome HO-2 to IC50 for inhibition of Sprague-Dawley rat spleen microsome HO-1
[19] = tested on: DU-145; experiment: Reduction in HO-1 expression in human DU-145 cells at 10 uM incubated for 48 hrs by Western blot analysis; format: functional, cell-based; in short: as §2
[20] = tested on: DU-145; experiment: Antiproliferative activity against human DU145 cells assessed as reduction in cell viability at 10 uM incubated for 48 hrs by MTT assay; format: functional, cell-based; in short: as §1
[21] = tested on: DU-145; experiment: Antiproliferative activity against human DU145 cells assessed as reduction in cell viability at 50 uM incubated for 48 hrs by MTT assay; format: functional, cell-based; in short: as §1
[22] = tested on: DU-145; experiment: Antiproliferative activity against human DU145 cells assessed as reduction in cell viability at 1 uM incubated for 48 hrs by MTT assay; format: functional, cell-based; in short: as §1
[23] = tested on: A549; experiment: Antiproliferative activity against human A549 cells assessed as reduction in cell viability at 50 uM incubated for 48 hrs by MTT assay; format: functional, cell-based; in short: as §1

| SMILES | inhibition [1] | inhibition [2] | inhibition [3] | inhibition [4] | inhibition [5] | inhibition at 10 µM [7] [%] | inhibition at 1 µM [8] [%] | other results |
| --- | --- | --- | --- | --- | --- | --- | --- | --- |
| CN(C(=O)Cn1ccnc1)C(c1ccccc1)C1CCCCC1 (configuration not stated) | Active | Active | Active | – | – | – | – | – |
| CN(C(=O)Cn1ccnc1)C(c1ccccc1)c1ccc(Cl)cc1 (configuration not stated) | Active | Active | Active | inactive | inactive | > 60 | > 60 | inhibition at 50 µM [6]: > 60%; Activity [9]: Active; Activity [10]: Active; inhibition [11]: Active; Activity [12]: Active; Activity [13]: Active; Activity [14]: Active; inhibition [15]: Active |
| CN(C(=O)Cn1ccnc1)c1ccccc1 | – | – | – | – | – | – | – | IC50 [16]: 2500 µM |
| FC(F)(F)c1ccc(SC[C@@H]2CO[C@](CCc3ccc(Cl)cc3)(Cn3ccnc3)O2)nc1 | – | – | – | – | – | – | – | IC50 [17]: 16 µM; IC50 [16]: 2.1 µM |
| O=C(Cn1ccnc1)NC(c1ccccc1)c1ccccc1 | – | – | – | – | – | – | – | Selectivity Index [18]: 0.5 |
| CN(C(=O)Cn1ccnc1)C(c1ccccc1)c1ccccc1 | Active | Active | Active | inactive | inactive | – | – | Activity [19]: Active |
| CN(C(=O)Cn1ccnc1)C(c1ccccc1)c1ccc(OCc2ccc(Br)cc2)cc1 (configuration not stated) | Active | Active | – | inactive | inactive | 20 | 20 | inhibition [20]: Active; inhibition [21]: Active; inhibition [22]: Active; inhibition [23]: Active; inhibition [6]: Active |
| CN(C(=O)Cn1ccnc1)C(c1ccccc1)c1ccc(I)cc1 (configuration not stated) | Active | Active | – | inactive | inactive | > 30 | > 30 | inhibition [21]: Active; inhibition [23]: Active; inhibition [6]: Active; Activity [19]: Active |
| CN(C(=O)Cn1ccnc1)C(c1ccccc1)C1CCCC1 (configuration not stated) | Active | Active | Active | – | – | – | – | – |
| CN(C(=O)Cn1ccnc1)C(c1ccccc1)c1cccc(Br)c1 (configuration not stated) | inactive | inactive | inactive | inactive | inactive | > 30 | > 30 | inhibition at 50 µM [6]: > 30% |
| CN(C(=O)Cn1ccnc1)C(c1ccccc1)c1ccc(OCc2ccccc2)cc1 (configuration not stated) | Active | Active | Active | inactive | inactive | 20 | 20 | inhibition [20]: Active; inhibition [21]: Active; inhibition [22]: Active; inhibition [23]: Active; inhibition [6]: Active |
